Screens from PubChem.
Only some compounds are listed: those with a hit (about 0.6% of all), similar ones and a draw of the others.
Keap1-Nrf2 PPI = Keap1-Nrf2 (human) interaction inhibition. Keap1 Kelch-Nrf2 peptide fluorescence polarization, 1536-well. inhibition, % at 9.4 µM. actives 0.15% (n = 340,000). AID 504523; in the data active = inhibition above about 12%; inconclusive = no clear call, values can overlap the other calls; inactive = below about 7.3%;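 also: human Keap1 Kelch domain with fluorescein labeled Nrf2 9mer peptide probe; 0% = neutral control wells and 100% = peptide positive control; higher means more block of Keap1 binding to Nrf2 peptide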
Target sequence (Q14145 whole entry, looked up, the tested form may be a part): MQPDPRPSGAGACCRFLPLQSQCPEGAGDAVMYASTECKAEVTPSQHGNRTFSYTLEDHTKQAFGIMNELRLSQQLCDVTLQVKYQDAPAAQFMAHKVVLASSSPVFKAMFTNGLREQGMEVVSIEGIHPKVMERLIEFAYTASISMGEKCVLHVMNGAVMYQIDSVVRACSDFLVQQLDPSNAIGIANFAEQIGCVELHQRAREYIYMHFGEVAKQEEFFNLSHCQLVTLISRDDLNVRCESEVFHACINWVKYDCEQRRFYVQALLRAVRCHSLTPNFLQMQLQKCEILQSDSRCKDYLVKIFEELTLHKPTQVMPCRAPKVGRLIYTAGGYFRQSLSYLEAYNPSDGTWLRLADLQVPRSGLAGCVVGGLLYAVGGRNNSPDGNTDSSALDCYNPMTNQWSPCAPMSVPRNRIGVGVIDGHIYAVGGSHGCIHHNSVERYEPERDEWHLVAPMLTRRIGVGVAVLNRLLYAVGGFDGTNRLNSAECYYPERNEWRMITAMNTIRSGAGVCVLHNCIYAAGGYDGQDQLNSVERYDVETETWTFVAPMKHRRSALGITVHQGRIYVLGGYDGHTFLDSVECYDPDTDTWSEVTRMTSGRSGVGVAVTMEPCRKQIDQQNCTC
Tn6 DDE FP = DD(E)-Tn6 binding inhibition, primary FP screen; AID 720509; P02675; Fibrin DD(E) TRITC-Tn6 fluorescence polarization displacement; inhibition, % at 8.3 µM; actives 0.21% (n = 370,000);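 active = inhibition above a per-campaign cutoff: mean of compounds within control limits plus 3 SD, cut at about 15% in these data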;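 also: 0% = median of all compound wells on the plate and 100% = blocking peptide control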
Rtt109 Vps75 = C. albicans Rtt109 histone acetyltransferase inhibition; actives 0.16% (n = 330,000); purified Rtt109/Vps75, ThioGlo CoA-SH fluorescence, 4 h; inhibition, % at 34.9 µM; Q5AAJ8;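 active = inhibition of at least 50% in every replicate; inconclusive = best replicate reaches 50% inhibition but some replicates fall short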
DDE Tn7 FP inh = inhibitors of Tn7 peptide binding to human fibrin DD(E) | FP displacement of FITC-Tn7 peptide from fibrin DD(E); 0% = median of compound wells per plate | inhibition, % at 8.3 µM | actives 0.13% (n = 370,000) | AID 720508;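 active = inhibition above the mean of compounds falling within the control limits plus 3 SD of them, cut at about 14% in these data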;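 also: 0% = plate median of compound wells and 100% = 10 µM Aha-Tn7 peptide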
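Measure: % inhibition scaled between sample-field median and high-control FP; Test system: human fibrin DD(E); Quantity: 2 µM final DD(E) protein; Doses: one dose, 8.3 µM nominal; Schedule: compound with protein 10 min, then 3 h after probe, room temperature; Detection: fluorescence polarization; Medium: Tris buffer with calcium and detergent, pH 7.8.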
C-LANA FP = KSHV C-LANA DNA binding inhibition | MBP-C-LANA/FAM-LBS DNA binding, fluorescence polarization | inhibition, % at 9 µM | actives 0.078% (n = 340,000) | AID 504423;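 active = highest replicate inhibition at or above 60% at 9 µM, even if other replicates fall short; inactive = all replicates below 60% inhibition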;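 also: 0% = neutral control wells and 100% = 4 µM acridine orange control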
* hit, by the source's call.

`O=c1c2cc(O)c(O)cc2oc2cc(O)c(C3OC(CO)C(O)C(O)C3O)c(O)c12` (stereo unspecified) gave Keap1-Nrf2 PPI -2, Tn6 DDE FP 7, Rtt109 Vps75 -29, DDE Tn7 FP inh 3 and C-LANA FP 67*.
`CN[C@H]1C[C@H]2c3[nH]c4cccc(-c5ccccc5)c4c3CCN2C[C@H]1[C@H](C)O` gave Tn6 DDE FP -6 and DDE Tn7 FP inh -12.
For O=c1[nH]c2cc(Br)c(Br)nc2[nH]1 the results were Tn6 DDE FP 5 and DDE Tn7 FP inh 7.
For Cc1cc2cc(CNC(=O)c3ccc(Br)o3)ccc2n1C the results were Keap1-Nrf2 PPI -1, Tn6 DDE FP 15, Rtt109 Vps75 0, DDE Tn7 FP inh -2 and C-LANA FP 0.
Screening O=C(O)c1ccc(CSc2nc3ccccc3c(=O)n2-c2ccccc2)cc1 returned Keap1-Nrf2 PPI 30*, Tn6 DDE FP 3, Rtt109 Vps75 9, DDE Tn7 FP inh -5 and C-LANA FP 28.
O=C1CC(=O)N(Cc2ccco2)C(=S)N1 was read as Keap1-Nrf2 PPI 3, Rtt109 Vps75 76* and C-LANA FP 71*.
For COc1ccccc1C1CC(c2cccs2)=Nc2ccccc2S1 (stereo unspecified) the results were Keap1-Nrf2 PPI 2, Tn6 DDE FP -2, Rtt109 Vps75 inconclusive, DDE Tn7 FP inh 9 and C-LANA FP 1.
Screening COc1cc(CNCc2ccc(C)cc2)cc(OC)c1OC returned Keap1-Nrf2 PPI 1, Tn6 DDE FP 0, Rtt109 Vps75 51*, DDE Tn7 FP inh -5 and C-LANA FP 0.
COc1cc(NC(=O)C2CCCN(S(=O)(=O)c3ccc(Cl)s3)C2)cc(OC)c1 (stereo unspecified) was read as Tn6 DDE FP 6 and DDE Tn7 FP inh -3.
Screening COC(=O)c1ccc(S(=O)(=O)N2CCC(NC(=O)CCC3CCCC3)CC2)cc1 returned Tn6 DDE FP -6 and DDE Tn7 FP inh 2.
`NS(=O)(=O)c1ccc(NC(=O)COc2ccc(C(=O)c3ccc(F)cc3)cc2)cc1` gave Keap1-Nrf2 PPI -5, Tn6 DDE FP 24*, Rtt109 Vps75 -2, DDE Tn7 FP inh 1 and C-LANA FP 2.
`CC(C(=O)OCC(=O)c1ccc([N+](=O)[O-])cc1)N1C(=O)C2C3C=CC(C3)C2C1=O` (stereo unspecified) gave Keap1-Nrf2 PPI -1, Tn6 DDE FP 0, Rtt109 Vps75 inconclusive, DDE Tn7 FP inh -5 and C-LANA FP -1.
`C=C(C)C(=O)Nc1cccc(C2=NOC3(C2)C[C@@H](C(N)=O)N(C(=O)/C=C/C=C/C)C3)c1` (stereo partly specified) gave Keap1-Nrf2 PPI -6, Tn6 DDE FP 0, Rtt109 Vps75 3, DDE Tn7 FP inh -6 and C-LANA FP 68*.
`O=S1(=O)CC(O)C(NCc2cccnc2)C1` (stereo unspecified) gave Keap1-Nrf2 PPI -7, Tn6 DDE FP -2, Rtt109 Vps75 65*, DDE Tn7 FP inh 5 and C-LANA FP 1.
`COC(=O)c1cc(-c2ccc(F)c(Cl)c2)c(=O)n2c1CCC2` gave Tn6 DDE FP 6 and DDE Tn7 FP inh -5.
Screening COc1cc2c(cc1OC)C(C)=NCC2 returned Keap1-Nrf2 PPI -4, Tn6 DDE FP 19*, Rtt109 Vps75 -19, DDE Tn7 FP inh 5 and C-LANA FP 0.
NC(=NCCc1c[nH]c2ccccc12)NC(=O)c1ccc(Cl)cc1 was read as Keap1-Nrf2 PPI 3, Tn6 DDE FP -17, Rtt109 Vps75 4, DDE Tn7 FP inh -3 and C-LANA FP 81*.
`S=C1NCN(Cc2ccco2)CN1` gave Keap1-Nrf2 PPI -2, Tn6 DDE FP 6, Rtt109 Vps75 3, DDE Tn7 FP inh -9 and C-LANA FP 0.
For COc1cccc(CNC(=O)C2CCCN(S(=O)(=O)c3c(C)n[nH]c3C)C2)c1 (stereo unspecified) the results were Keap1-Nrf2 PPI -2, Tn6 DDE FP 3, Rtt109 Vps75 -46, DDE Tn7 FP inh -1 and C-LANA FP 1.
`CC(C)CCN(C)C1CCN(C(=O)Nc2ccc(Cl)cc2)CC1` gave Tn6 DDE FP 2 and DDE Tn7 FP inh -4.
Screening Cc1ccccc1NC(=O)OC1CCC12CCCCC2 (stereo unspecified) returned Tn6 DDE FP 2 and DDE Tn7 FP inh 2.
`COc1ccc(C=O)cc1-c1cc(C(C)=O)c2n(c1=O)CCC2` gave Tn6 DDE FP 3 and DDE Tn7 FP inh 8.
Cc1ccc(/C=C2\SC(=S)N(C(Cc3ccccc3)C(=O)O)C2=O)cc1 (stereo unspecified) was read as Keap1-Nrf2 PPI -5, Tn6 DDE FP 0, Rtt109 Vps75 62*, DDE Tn7 FP inh 2 and C-LANA FP 2.
`CC1=C(C)/C(=N\OS(=O)(=O)c2ccc(C)cc2)C=CC1=O` gave Keap1-Nrf2 PPI 2, Tn6 DDE FP 0, Rtt109 Vps75 109*, DDE Tn7 FP inh 0 and C-LANA FP 1.
`COc1cc(CC(=O)OCC(=O)NC2CCCCCC2)cc(OC)c1OC` gave Keap1-Nrf2 PPI -1, Tn6 DDE FP 2, Rtt109 Vps75 0, DDE Tn7 FP inh 2 and C-LANA FP 1.
Screening Cc1cc(CN2C(=O)c3ccccc3C2=O)no1 returned Keap1-Nrf2 PPI -1, Tn6 DDE FP 4, Rtt109 Vps75 57*, DDE Tn7 FP inh -1 and C-LANA FP -1.
CCOC(=O)/C=C/C(=O)Nc1cccc([N+](=O)[O-])c1 was read as Keap1-Nrf2 PPI 1, Rtt109 Vps75 108* and C-LANA FP -1.
O=S(=O)(Nc1cccc(-c2cn3cccnc3n2)c1)c1ccccc1 was read as Keap1-Nrf2 PPI -6, Tn6 DDE FP -9, Rtt109 Vps75 -1, DDE Tn7 FP inh 2 and C-LANA FP -2.
For O=S(=O)(c1ccc(Br)s1)N1CCC(c2nc3ccccc3o2)CC1 the results were Tn6 DDE FP 4 and DDE Tn7 FP inh 6.
Screening CCCCCCCCOc1ccc(C2OC34CCCCC3C(C#N)(C#N)C2(C#N)C(=N)O4)cc1 (stereo unspecified) returned Keap1-Nrf2 PPI 28*, Rtt109 Vps75 -420 and C-LANA FP 56.
For O=C(NCc1c(F)cccc1F)C1CCCN(c2ncccn2)C1 (stereo unspecified) the results were Tn6 DDE FP 7 and DDE Tn7 FP inh 7.
